Source: PubChem (several laboratories)
Rows were chosen to be rich in hits. Some 3% of all compounds tested hit in one or more screens of this group.
Kir21 block: Kir2.1 (mouse) channel inhibition; 310,000 tested, 0.85% active; HEK293-Kir2.1, FluxOR thallium flux fluorescence; hits give low values; B-score at 10 µM;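 active = fluorescence ratio B-score at or below minus 3 SD of library scores, with starting-brightness B-score within 2 SD, cut at about -4.2 in these data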;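 also: channel flux triggered by added potassium and thallium sulfate stimulus; B-score of peak minus minimum fluorescence over baseline after thallium stimulus; more negative B-score means stronger Kir2.1 block with less thallium influx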
Target sequence (P35561 whole entry, looked up): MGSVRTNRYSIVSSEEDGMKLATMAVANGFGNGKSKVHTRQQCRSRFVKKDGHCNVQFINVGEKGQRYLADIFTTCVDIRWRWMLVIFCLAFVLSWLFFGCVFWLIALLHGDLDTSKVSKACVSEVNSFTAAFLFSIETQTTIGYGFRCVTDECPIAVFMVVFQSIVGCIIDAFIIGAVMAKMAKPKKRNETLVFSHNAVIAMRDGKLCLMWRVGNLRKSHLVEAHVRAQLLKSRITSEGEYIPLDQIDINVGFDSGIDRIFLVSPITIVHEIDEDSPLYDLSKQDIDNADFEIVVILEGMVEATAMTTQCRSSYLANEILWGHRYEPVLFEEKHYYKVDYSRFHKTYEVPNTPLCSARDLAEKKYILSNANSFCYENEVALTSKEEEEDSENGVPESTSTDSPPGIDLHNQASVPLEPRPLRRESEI
DNA FID counter: displaces DNA intercalator in HCV helicase counter-screen; DNA fluorescent intercalator displacement, fluorescence; inhibition, % at 7.9 µM; 290,000 tested, 0.17% active; in the data active = inhibition above about 37%;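 also: 0% = vehicle and 100% = reference compound; higher means more ethidium bromide displaced from hairpin DNA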
TMEM16A act: activators or potentiators of mouse TMEM16A chloride channel; Q8BHY3; B-score at 10 µM; AID 623877; HEK293 TMEM16A/YFP-H148Q/I152L, iodide quench fluorescence; hits give low values; 340,000 tested, 0.3% active;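 active = fluorescence-ratio B-score plate-corrected deviation score at least 3 library SD below zero, with starting fluorescence score within 5 deviations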;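 also: channel opened by trigger with iodide after compound preincubation; score built on the fluorescence ratio of max minus min over baseline; more negative score means more quench and so TMEM16A activation or potentiation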
ANO1 block: inhibitors of mouse TMEM16A calcium-activated chloride channel; Q8BHY3; HEK293 TMEM16A/YFP iodide influx fluorescence, ionomycin; normalized B-score (activity score, 25-100; higher = stronger inhibition) at 10 µM; 310,000 tested, 1.2% active; AID 588511;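 active = ratio plate-corrected score three or more library SD toward inhibition, starting fluorescence score within five deviations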;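 also: score derived from kinetic fluorescence span divided by baseline fluorescence per well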
SR-BI uptake up: SR-BI HDL lipid transfer activation; CHO ldlA[mSR-BI] cells, DiI-HDL uptake fluorescence, 3 h; 100 = double the neutral-control signal; activation, % at 12.5 µM; 320,000 tested, 0.096% active; AID 504775;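 active = mean replicate activation of at least 60% and every replicate at or above 60%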;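 also: 0% = median plate neutral-control signal and 100% = twice that signal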
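material = CHO ldlA[mSR-BI] cells | medium = Ham's F12 with 0.5% BSA, HEPES 25 mM, pH 7.4 | reagent = fluorescent DiI-HDL, 10 µg/mL final | compound dosing = single-point compound dose | incubation = 3 h, 37 °C | measured by = bottom-read fluorescence, 550/595 nm | measure = HDL uptake via cellular fluorescence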
SR-BI DiI inh: blocks mouse SR-BI lipid uptake from DiI-HDL; ldlA[mSR-BI] CHO cells, DiI-HDL uptake fluorescence, 3 h; inhibition, % at 12.5 µM; AID 488896; Q61009; 320,000 tested, 0.96% active;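 active = mean replicate inhibition of at least 70% and a set share of replicates each scoring 70 or more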;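 also: 0% = median of neutral control wells and 100% = median of positive control wells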
The depositor's hits bear a star; i = inactive; . = no result shown.

SMILES	Kir21 block	DNA FID counter	TMEM16A act	ANO1 block	SR-BI uptake up	SR-BI DiI inh
Cn1cc(C(=O)N/N=C/c2c(O)ccc3ccccc23)ccc1=O	0.24	-6.4	i	i	-102.1	102.1*
Cc1cccc(CSc2nnc(CCNC(=O)OC(C)(C)C)o2)c1	-6.75*	-36.9	i	i	.	.
COc1ccccc1CNS(=O)(=O)c1c(C(=O)N2CCCC2)c(C)n(C)c1C	0.87	-20.0	i	i	-1.0	1.0
CN(CC(=O)Nc1ccc(F)cc1)C(=O)c1ccc(N2C(=O)CCC2=O)cc1	.	.	i	.	10.0	-10.0
CCCn1c2ccccc2c2cnn(CC(=O)NCCCN3CCN(c4ccccc4)CC3)c(=O)c21	-4.57*	19.7	i	i	-48.1	48.1
CN(C(=O)COC(=O)c1ccc(Cl)c(S(=O)(=O)N2CCCCC2)c1)C1(C#N)CCCCC1	.	.	i	.	-17.9	17.9
Cc1ccc(S(=O)(=O)N(C(=O)c2ccncc2)c2ccc(OC(=O)c3ccncc3)c3ccccc23)c(C)c1	1.48	-6.7	i	i	17.5	-17.5
CCN(C1CCCCC1)S(=O)(=O)c1cc(C)ccc1OC	-2.22	-25.6	i	i	19.9	-19.9
CCOc1cccc2sc(N(CCCN(C)C)C(=O)c3ccc(S(=O)(=O)N(C)Cc4ccccc4)cc3)nc12	1.47	39.1*	i	i	-4.3	4.3
COc1cccc(OCC(=O)Nc2ccccc2NC(C)=O)c1	0.53	2.0	i	i	0.3	-0.3
COc1cccc(NC(=O)COC(=O)C2=NN(c3ccccc3)C(=O)CC2)c1	.	.	i	.	16.0	-16.0
CC(Oc1ccc(Cl)cc1Cl)C(=O)Nc1ccc2oc(-c3ccncc3)nc2c1 (stereo unspecified)	-0.44	-4.5	i	i	-77.5	77.5*
CCN(c1ccccc1)S(=O)(=O)c1ccc(C(=O)N(CCCN(C)C)c2nc3cc4c(cc3s2)OCO4)cc1	0.46	29.9	i	i	35.6	-35.6
Oc1c(Br)cc(Br)c(/C=N/n2c(-c3ccccc3)n[nH]c2=S)c1Br	1.78	-12.1	i	100*	20.4	-20.4
C=CCC(C#N)(c1ccc(OC)c(OC)c1)c1cnccn1 (stereo unspecified)	-1.14	.	i	i	-14.6	14.6
O=C(COc1cccc2ccccc12)Nc1ccc(Cl)cc1C(=O)O	0.51	-14.8	i	100*	9.4	-9.4
O=C(Oc1cccc(Nc2ncnc3ccccc23)c1)c1cccnc1	-1.54	-3.5	i	i	6.5	-6.5
COc1ccc2sc(-c3ccc(N(C)C)cc3)c(-c3cnc(OC)nc3)c2c1	.	.	i	.	-82.0	82.0*
CCOc1ccc(-c2nnn(CC(=O)NCc3ccccc3)n2)cc1	0.83	-3.5	i	i	-10.4	10.4
O=C(N/N=C\c1cc(Br)ccc1O)c1ccc(S(=O)(=O)N2CCCCC2)cc1	-0.6	-3.1	i	i	-136.8	136.8*
Cc1ccnc2nc(C(=O)OCC(=O)Nc3ccccc3C(C)(C)C)nn12	2.63	-0.2	i	i	1.9	-1.9
CC(=O)c1ccc(-c2ccc(C(=O)Nc3nc(-c4ccccn4)cs3)o2)cc1	.	.	i	.	-81.2	81.2*
O=C(CNC(=O)c1ccc(S(=O)(=O)N2CCCC2)cc1)N/N=C/c1ccc(Cl)cc1	0.9	-18.3	i	i	-72.1	72.1*
O=C(Nc1ccc([N+](=O)[O-])cn1)c1cc(-c2cccc(Br)c2)nc2ccccc12	-0.75	-0.1	i	i	-54.3	54.3
CCOC(=O)C1(CCCc2ccccc2)CCN(C(=O)Cc2nonc2C)CC1	0.39	-31.7	-6.69*	i	-37.0	37.0
SMILES	Kir21 block	DNA FID counter	TMEM16A act	ANO1 block	SR-BI uptake up	SR-BI DiI inh
Cc1ccccc1Nc1c([N+](=O)[O-])ccc2c1=NC1(CCCCC1)N=2	0.33	-1.1	i	i	-82.6	82.6*
COc1ccc(-n2c(=O)cc(N3CCN(c4ccccc4OC)CC3)[nH]c2=O)cc1	.	-4.3	i	i	-4.3	4.3
CC(C)Cn1c(SC(C)C(=O)NCC2CCCO2)nc2ccc(Cl)cc2c1=O (stereo unspecified)	.	.	-25.1*	.	17.4	-17.4
C/C(=N\NC(=O)c1ccc(CN2CCc3ccccc3C2)cc1)c1ccccc1O	0.75	-0.7	i	100*	-108.7	108.7*
Cc1ccc2c(Cl)c(C)c(N3CCOCC3)nc2n1	.	.	i	.	4.3	-4.3
Cc1cc(Oc2ccc(=O)n(C)n2)nc(SCC(N)=O)n1	-0.38	-2.9	i	i	9.2	-9.2
COc1ccc(-c2cc(C)no2)cc1S(=O)(=O)Nc1cccc(CN2CCCC2)c1	-0.65	8.0	i	i	12.2	-12.2
COCCN(C(=O)Nc1ccc(OC)cc1OC)C1CCN(C(C)=O)CC1	3.5	-9.3	i	i	.	79.6*
CCCCC(=O)Nc1nc(C)c(-c2csc(Nc3ccccc3OC)n2)s1	0.98	-3.0	i	i	-60.2	60.2
CCOC(=O)N1CCN(C(=O)c2c[nH]c3ccc(S(=O)(=O)N(C)c4cccc(C)c4)cc3c2=O)CC1	1.02	-45.3	-6.3*	i	8.5	-8.5
Cc1nn(-c2cccc(Cl)c2)c2nc(C(F)(F)F)[nH]c(=O)c12	-0.28	-2.0	i	100*	-4.5	4.5
NC(=O)c1ccsc1NC(=O)COC(=O)Cc1c[nH]c2ccccc12	-1.54	.	i	i	-15.6	15.6
COc1ccc(C(=O)c2cc([N+](=O)[O-])ccc2N2CCN(C)CC2)cc1	-0.86	39.9*	i	i	-19.5	19.5
COc1ccc(S(=O)(=O)N(Cc2ccc(OC)c(OC)c2)Cc2ccco2)cc1	0	-22.9	i	25*	-40.7	40.7
CC1=CC(C)(C)N(C(=O)CCl)c2cc(C)ccc21	-2.72	34.0	i	i	5.6	-5.6
CCOC(=O)c1ccc(NC(=S)NCc2ccccc2)cc1	0.58	-6.7	i	i	9.6	-9.6
N=c1sccn1CC(=O)Nc1cccc(Oc2ccccc2)c1	-4.26*	33.5	i	i	23.0	-23.0
COc1ccccc1C(=O)NCCC(=O)N1CC=C(c2ccccc2)CC1	-4.46*	.	i	i	3.9	-3.9
CCCCC(NC(=O)CCc1c(C)c2cc3c4c(oc3c(C)c2oc1=O)CCCC4)C(=O)O (stereo unspecified)	1	-27.4	i	i	21.7	-21.7
Cc1cccc(-n2c(SCC(=O)c3c(N)n(C4CC4)c(=O)[nH]c3=O)nnc2N2CCOCC2)c1	.	.	i	.	4.6	-4.6
COCC1CCCCN1Cc1cn(-c2ccccc2)nc1-c1ccc2c(c1)OCO2 (stereo unspecified)	-1.56	19.1	i	i	-5.7	5.7
COc1ccc(-c2cc(C(=O)Nc3nc4ccccc4s3)c3ccccc3n2)cc1OC	1.07	-8.7	i	i	-74.7	74.7*
Cc1nc2sc(C#N)c(N)c2c2c1CCCC2	1.75	1.0	i	i	-3.4	3.4
COc1ccc(CCNc2ncnc3sc(C)cc23)cc1OC	-6.23*	-15.6	i	i	1.4	-1.4
Cc1cc(S(=O)(=O)N2CCN=C2c2ccccc2)ccc1F	-4.74*	-0.9	i	i	-0.3	0.3
